Values after ≈ are worked out from the molar mass of the structure shown.
tested on: Staphylococcus aureus; experiment: Antibacterial activity against Staphylococcus aureus ATCC 25923 measured after 24 hrs by two-fold serial dilution method; type: functional; conditions: ATCC 25923, 24 h
Summary of the method: (§1)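 MIC by two-fold serial broth microdilution in 96-well plates, following NCCLS recommendations. Chloromycin, norfloxacin and fluconazole serve as reference drugs. The MIC is read as the lowest concentration that inhibits growth, in µg/mL.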

Compound | MIC
O=C(N[C@H](CO)[C@H](O)c1ccc([N+](=O)[O-])cc1)C(Cl)Cl [CHLORAMPHENICOL] | 16 µg/mL (≈ 49.5 µM)
CCCCCCCCCCn1c(COc2c(OC)ccc3cc4[n+](cc23)CCc2cc3c(cc2-4)OCO3)nc2ccccc21.[Cl-] | 16 µg/mL
COc1ccc2cc3[n+](cc2c1OCc1nc2ccccc2n1Cc1cccc(Cl)c1)CCc1cc2c(cc1-3)OCO2.[Cl-] | 512 µg/mL
CCn1cc(C(=O)O)c(=O)c2cc(F)c(N3CCNCC3)cc21 [NORFLOXACIN] | 2 µg/mL (≈ 6.26 µM)
COc1ccc2cc3[n+](cc2c1OCc1nc2ccccc2n1Cc1ccc([N+](=O)[O-])cc1)CCc1cc2c(cc1-3)OCO2.[Cl-] | 64 µg/mL

tested on: Staphylococcus aureus; experiment: Antibacterial activity against methicillin-resistant Staphylococcus aureus N315 measured after 24 hrs by two-fold serial dilution method; type: functional; conditions: N315, 24 h
Summary of the method: (§2)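 Two-fold serial dilution in 96-well microtest plates following NCCLS guidance (micro broth dilution). Chloromycin and norfloxacin serve as positive controls. MIC is reported in µg/mL.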

Compound | MIC
O=C(N[C@H](CO)[C@H](O)c1ccc([N+](=O)[O-])cc1)C(Cl)Cl [CHLORAMPHENICOL] | 16 µg/mL (≈ 49.5 µM)
CCCCCCCCCCn1c(COc2c(OC)ccc3cc4[n+](cc23)CCc2cc3c(cc2-4)OCO3)nc2ccccc21.[Cl-] | 16 µg/mL
COc1ccc2cc3[n+](cc2c1OCc1nc2ccccc2n1Cc1cccc(Cl)c1)CCc1cc2c(cc1-3)OCO2.[Cl-] | 512 µg/mL
CCn1cc(C(=O)O)c(=O)c2cc(F)c(N3CCNCC3)cc21 [NORFLOXACIN] | 8 µg/mL (≈ 25.1 µM)
COc1ccc2cc3[n+](cc2c1OCc1nc2ccccc2n1Cc1ccc([N+](=O)[O-])cc1)CCc1cc2c(cc1-3)OCO2.[Cl-] | 512 µg/mL

tested on: Bacillus subtilis; experiment: Antibacterial activity against Bacillus subtilis measured after 24 hrs by two-fold serial dilution method; type: functional; conditions: not given; summary of the method: as §1

Compound | MIC
O=C(N[C@H](CO)[C@H](O)c1ccc([N+](=O)[O-])cc1)C(Cl)Cl [CHLORAMPHENICOL] | 32 µg/mL (≈ 99 µM)
CCCCCCCCCCn1c(COc2c(OC)ccc3cc4[n+](cc23)CCc2cc3c(cc2-4)OCO3)nc2ccccc21.[Cl-] | 32 µg/mL
COc1ccc2cc3[n+](cc2c1OCc1nc2ccccc2n1Cc1cccc(Cl)c1)CCc1cc2c(cc1-3)OCO2.[Cl-] | 512 µg/mL
CCn1cc(C(=O)O)c(=O)c2cc(F)c(N3CCNCC3)cc21 [NORFLOXACIN] | 4 µg/mL (≈ 12.5 µM)
COc1ccc2cc3[n+](cc2c1OCc1nc2ccccc2n1Cc1ccc([N+](=O)[O-])cc1)CCc1cc2c(cc1-3)OCO2.[Cl-] | 512 µg/mL

tested on: Micrococcus luteus; experiment: Antibacterial activity against Micrococcus luteus ATCC 4698 measured after 24 hrs by two-fold serial dilution method; type: functional; conditions: NCTC 2665, 24 h; summary of the method: as §1

Compound | MIC
O=C(N[C@H](CO)[C@H](O)c1ccc([N+](=O)[O-])cc1)C(Cl)Cl [CHLORAMPHENICOL] | 8 µg/mL (≈ 24.8 µM)
CCCCCCCCCCn1c(COc2c(OC)ccc3cc4[n+](cc23)CCc2cc3c(cc2-4)OCO3)nc2ccccc21.[Cl-] | 32 µg/mL
COc1ccc2cc3[n+](cc2c1OCc1nc2ccccc2n1Cc1cccc(Cl)c1)CCc1cc2c(cc1-3)OCO2.[Cl-] | 16 µg/mL
CCn1cc(C(=O)O)c(=O)c2cc(F)c(N3CCNCC3)cc21 [NORFLOXACIN] | 2 µg/mL (≈ 6.26 µM)
COc1ccc2cc3[n+](cc2c1OCc1nc2ccccc2n1Cc1ccc([N+](=O)[O-])cc1)CCc1cc2c(cc1-3)OCO2.[Cl-] | 32 µg/mL

tested on: Proteus vulgaris; experiment: Antibacterial activity against Bacillus proteus ATCC 13315 measured after 24 hrs by two-fold serial dilution method; type: functional; conditions: ATCC 13315, 24 h; summary of the method: as §1

Compound | MIC
O=C(N[C@H](CO)[C@H](O)c1ccc([N+](=O)[O-])cc1)C(Cl)Cl [CHLORAMPHENICOL] | 32 µg/mL (≈ 99 µM)
CCCCCCCCCCn1c(COc2c(OC)ccc3cc4[n+](cc23)CCc2cc3c(cc2-4)OCO3)nc2ccccc21.[Cl-] | 512 µg/mL
COc1ccc2cc3[n+](cc2c1OCc1nc2ccccc2n1Cc1cccc(Cl)c1)CCc1cc2c(cc1-3)OCO2.[Cl-] | 128 µg/mL
CCn1cc(C(=O)O)c(=O)c2cc(F)c(N3CCNCC3)cc21 [NORFLOXACIN] | 8 µg/mL (≈ 25.1 µM)
COc1ccc2cc3[n+](cc2c1OCc1nc2ccccc2n1Cc1ccc([N+](=O)[O-])cc1)CCc1cc2c(cc1-3)OCO2.[Cl-] | 32 µg/mL

tested on: Escherichia coli; experiment: Antibacterial activity against Escherichia coli JM109 measured after 24 hrs by two-fold serial dilution method; type: functional; conditions: JM109, 24 h; summary of the method: as §1

Compound | MIC
O=C(N[C@H](CO)[C@H](O)c1ccc([N+](=O)[O-])cc1)C(Cl)Cl [CHLORAMPHENICOL] | 32 µg/mL (≈ 99 µM)
CCCCCCCCCCn1c(COc2c(OC)ccc3cc4[n+](cc23)CCc2cc3c(cc2-4)OCO3)nc2ccccc21.[Cl-] | 32 µg/mL
COc1ccc2cc3[n+](cc2c1OCc1nc2ccccc2n1Cc1cccc(Cl)c1)CCc1cc2c(cc1-3)OCO2.[Cl-] | 512 µg/mL
CCn1cc(C(=O)O)c(=O)c2cc(F)c(N3CCNCC3)cc21 [NORFLOXACIN] | 1 µg/mL (≈ 3.13 µM)
COc1ccc2cc3[n+](cc2c1OCc1nc2ccccc2n1Cc1ccc([N+](=O)[O-])cc1)CCc1cc2c(cc1-3)OCO2.[Cl-] | 32 µg/mL

tested on: Pseudomonas aeruginosa; experiment: Antibacterial activity against Pseudomonas aeruginosa measured after 24 hrs by two-fold serial dilution method; type: functional; conditions: not given; summary of the method: as §1

Compound | MIC
O=C(N[C@H](CO)[C@H](O)c1ccc([N+](=O)[O-])cc1)C(Cl)Cl [CHLORAMPHENICOL] | 32 µg/mL (≈ 99 µM)
CCCCCCCCCCn1c(COc2c(OC)ccc3cc4[n+](cc23)CCc2cc3c(cc2-4)OCO3)nc2ccccc21.[Cl-] | 16 µg/mL
COc1ccc2cc3[n+](cc2c1OCc1nc2ccccc2n1Cc1cccc(Cl)c1)CCc1cc2c(cc1-3)OCO2.[Cl-] | 256 µg/mL
CCn1cc(C(=O)O)c(=O)c2cc(F)c(N3CCNCC3)cc21 [NORFLOXACIN] | 16 µg/mL (≈ 50.1 µM)
COc1ccc2cc3[n+](cc2c1OCc1nc2ccccc2n1Cc1ccc([N+](=O)[O-])cc1)CCc1cc2c(cc1-3)OCO2.[Cl-] | 512 µg/mL

tested on: Salmonella typhi; experiment: Antibacterial activity against Salmonella typhi measured after 24 hrs by two-fold serial dilution method; type: functional, Salmonella enterica subsp. enterica serovar Typhi; conditions: Salmonella enterica; summary of the method: as §2

Compound | MIC
O=C(N[C@H](CO)[C@H](O)c1ccc([N+](=O)[O-])cc1)C(Cl)Cl [CHLORAMPHENICOL] | 32 µg/mL (≈ 99 µM)
CCCCCCCCCCn1c(COc2c(OC)ccc3cc4[n+](cc23)CCc2cc3c(cc2-4)OCO3)nc2ccccc21.[Cl-] | 2 µg/mL
COc1ccc2cc3[n+](cc2c1OCc1nc2ccccc2n1Cc1cccc(Cl)c1)CCc1cc2c(cc1-3)OCO2.[Cl-] | 256 µg/mL
CCn1cc(C(=O)O)c(=O)c2cc(F)c(N3CCNCC3)cc21 [NORFLOXACIN] | 4 µg/mL (≈ 12.5 µM)
COc1ccc2cc3[n+](cc2c1OCc1nc2ccccc2n1Cc1ccc([N+](=O)[O-])cc1)CCc1cc2c(cc1-3)OCO2.[Cl-] | 256 µg/mL

tested on: Candida albicans; experiment: Antifungal activity against Candida albicans ATCC 76615 measured after 24 hrs by two-fold serial dilution method; type: functional; conditions: ATCC 76615, 24 h; summary of the method: as §1

Compound | MIC80
CCCCCCCCCCn1c(COc2c(OC)ccc3cc4[n+](cc23)CCc2cc3c(cc2-4)OCO3)nc2ccccc21.[Cl-] | 8 µg/mL
COc1ccc2cc3[n+](cc2c1OCc1nc2ccccc2n1Cc1cccc(Cl)c1)CCc1cc2c(cc1-3)OCO2.[Cl-] | 512 µg/mL
COc1ccc2cc3[n+](cc2c1OCc1nc2ccccc2n1Cc1ccc([N+](=O)[O-])cc1)CCc1cc2c(cc1-3)OCO2.[Cl-] | 128 µg/mL

tested on: not listed separately; experiment: Antifungal activity against Candida utilis measured after 24 hrs by two-fold serial dilution method; type: functional; conditions: Cyberlindnera jadinii; summary of the method: as §1

Compound | MIC80
CCCCCCCCCCn1c(COc2c(OC)ccc3cc4[n+](cc23)CCc2cc3c(cc2-4)OCO3)nc2ccccc21.[Cl-] | 8 µg/mL
COc1ccc2cc3[n+](cc2c1OCc1nc2ccccc2n1Cc1cccc(Cl)c1)CCc1cc2c(cc1-3)OCO2.[Cl-] | 16 µg/mL
COc1ccc2cc3[n+](cc2c1OCc1nc2ccccc2n1Cc1ccc([N+](=O)[O-])cc1)CCc1cc2c(cc1-3)OCO2.[Cl-] | 32 µg/mL

tested on: not listed separately; experiment: Antifungal activity against Saccharomyces cerevisiae measured after 24 hrs by two-fold serial dilution method; type: functional; conditions: not given; summary of the method: as §1

Compound | MIC80
CCCCCCCCCCn1c(COc2c(OC)ccc3cc4[n+](cc23)CCc2cc3c(cc2-4)OCO3)nc2ccccc21.[Cl-] | 512 µg/mL
COc1ccc2cc3[n+](cc2c1OCc1nc2ccccc2n1Cc1cccc(Cl)c1)CCc1cc2c(cc1-3)OCO2.[Cl-] | 512 µg/mL
COc1ccc2cc3[n+](cc2c1OCc1nc2ccccc2n1Cc1ccc([N+](=O)[O-])cc1)CCc1cc2c(cc1-3)OCO2.[Cl-] | 128 µg/mL

tested on: Aspergillus flavus; experiment: Antifungal activity against Aspergillus flavus measured after 24 hrs by two-fold serial dilution method; type: functional; conditions: not given; summary of the method: as §1

Compound | MIC80
CCCCCCCCCCn1c(COc2c(OC)ccc3cc4[n+](cc23)CCc2cc3c(cc2-4)OCO3)nc2ccccc21.[Cl-] | 8 µg/mL
COc1ccc2cc3[n+](cc2c1OCc1nc2ccccc2n1Cc1cccc(Cl)c1)CCc1cc2c(cc1-3)OCO2.[Cl-] | 32 µg/mL
COc1ccc2cc3[n+](cc2c1OCc1nc2ccccc2n1Cc1ccc([N+](=O)[O-])cc1)CCc1cc2c(cc1-3)OCO2.[Cl-] | 64 µg/mL
